Series [1] deals with Mus musculus. Kind of series: Neurotoxicity in CF1 mouse at 100 mg/kg, ip after 4 hrs by rotarod test. Format: toxicity, organism-based. Also on record: dose 100 mg/kg, route intraperitoneal. Particulars: in vivo. The method, boiled down:
(§1)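 Rotorod neurotoxicity in male CF-1 mice (18–25 g) after i.p. compound in 0.5% methyl cellulose/water or PEG 200 at 30, 100 or 300 mg/kg; reported as number showing toxicity/number tested.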

The subject of series [2] is Mus musculus. Kind of series: Neurotoxicity in CF1 mouse at 300 mg/kg, ip after 4 hrs by rotarod test. Format: toxicity, organism-based. Also on record: dose 300 mg/kg, route intraperitoneal. Particulars: in vivo. Put shortly:
as §1

Series [3] concerns Mus musculus. The experiment in a line: Anticonvulsant activity in CF1 mouse assessed as protection against maximal electroshock-induced seizures at 30 mg/kg, ip after 0.5 hrs. The series is classed as functional, organism-based. Details: dose 30 mg/kg. The method, boiled down: (§2)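 Male CF-1 albino mice (18–25 g), dosed i.p. at 30, 100 or 300 mg/kg in 0.5% methyl cellulose/water or PEG 200 (0.01 ml/g); tested at intervals after dosing; protection = abolition of hind limb tonic extensor component of MES seizure; scored as protected/tested.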
A general note: The maximal electroshock test induces tonic seizures with an electrical stimulus.

In series [4] the test system is Mus musculus. The experiment in a line: Anticonvulsant activity in CF1 mouse assessed as protection against maximal electroshock-induced seizures at 30 mg/kg, ip after 4 hrs. The series is classed as functional, organism-based. Details: dose 30 mg/kg. Put shortly:
as §2

The test system of series [5] is Mus musculus. The experiment in a line: Anticonvulsant activity in CF1 mouse assessed as protection against maximal electroshock-induced seizures at 100 mg/kg, ip after 0.5 hrs. Format: functional, organism-based. Also on record: dose 100 mg/kg. Put shortly:
as §2

Series [6] concerns Mus musculus. Kind of series: Anticonvulsant activity in CF1 mouse assessed as protection against maximal electroshock-induced seizures at 100 mg/kg, ip after 4 hrs. Format: functional, organism-based. Also on record: dose 100 mg/kg. The method, boiled down: as §2
The subject of series [7] is Mus musculus. The experiment in a line: Anticonvulsant activity in CF1 mouse assessed as protection against maximal electroshock-induced seizures at 300 mg/kg, ip after 0.5 hrs. Format: functional, organism-based. Details: dose 300 mg/kg. The method, boiled down: as §2
In series [8] the test system is Mus musculus. The experiment in a line: Anticonvulsant activity in CF1 mouse assessed as protection against maximal electroshock-induced seizures at 300 mg/kg, ip after 4 hrs. Format: functional, organism-based. Also on record: dose 300 mg/kg. The method, boiled down:
as §2

Series [9] has as its system Mus musculus. The experiment in a line: Anticonvulsant activity in CF1 mouse assessed as protection against subcutaneous metrazole-induced seizures at 30 mg/kg, ip after 0.5 hrs. Also on record: dose 30 mg/kg. The series is classed as functional, organism-based.
The test system of series [10] is Mus musculus. Kind of series: Anticonvulsant activity in CF1 mouse assessed as protection against subcutaneous metrazole-induced seizures at 30 mg/kg, ip after 4 hrs. The series is classed as functional, organism-based. Also on record: dose 30 mg/kg.
For series [11], the system named is Mus musculus. The experiment in a line: Anticonvulsant activity in CF1 mouse assessed as protection against subcutaneous metrazole-induced seizures at 100 mg/kg, ip after 0.5 hrs. The series is classed as functional, organism-based. Details: dose 100 mg/kg.
The test system of series [12] is Mus musculus. The experiment in a line: Anticonvulsant activity in CF1 mouse assessed as protection against subcutaneous metrazole-induced seizures at 100 mg/kg, ip after 4 hrs. Format: functional, organism-based. Also on record: dose 100 mg/kg.
Series [13] deals with Mus musculus. The experiment in a line: Anticonvulsant activity in CF1 mouse assessed as protection against subcutaneous metrazole-induced seizures at 300 mg/kg, ip after 0.5 hrs. Format: functional, organism-based. Details: dose 300 mg/kg.
Series [14] relates to Mus musculus. Kind of series: Anticonvulsant activity in CF1 mouse assessed as protection against subcutaneous metrazole-induced seizures at 300 mg/kg, ip after 4 hrs. Format: functional, organism-based. Details: dose 300 mg/kg.
Series [15] deals with Mus musculus. The experiment in a line: Neurotoxicity in CF1 mouse at 30 mg/kg, ip after 0.5 hrs by rotarod test. The series is classed as toxicity, organism-based. Details: dose 30 mg/kg, route intraperitoneal. To be noted: in vivo. The method, boiled down: as §1
Background: In the rotarod test animals must keep their balance on a rotating rod.

In series [16] the test system is Mus musculus. Kind of series: Neurotoxicity in CF1 mouse at 100 mg/kg, ip after 0.5 hrs by rotarod test. Also on record: dose 100 mg/kg, route intraperitoneal. Format: toxicity, organism-based. To be noted: in vivo. Put shortly: as §1
Series [17] relates to Mus musculus. The experiment in a line: Neurotoxicity in CF1 mouse at 300 mg/kg, ip after 0.5 hrs by rotarod test. The series is classed as toxicity, organism-based. Also on record: dose 300 mg/kg, route intraperitoneal. To be noted: in vivo. The method, boiled down: as §1
Series [18] deals with Mus musculus. Kind of series: Neurotoxicity in CF1 mouse at 30 mg/kg, ip after 4 hrs by rotarod test. Format: toxicity, organism-based. Details: dose 30 mg/kg, route intraperitoneal. Particulars: in vivo. Put shortly: as §1

The source made the active and inactive calls. The calls are words filed in the database; no cut-off is given here.

For `CCCOc1c(C(=O)N/N=C(\C)c2ccccn2)sc(C(=O)N/N=C(\C)c2ccccn2)c1OCCC`, the Activity result with Mus musculus [1], with Mus musculus [2], in the series with Mus musculus [15], with Mus musculus [16], in the series on Mus musculus [17] and in the series with Mus musculus [18] was “Non-toxic” in each case. For the same compound, the result with Mus musculus [3], in the series on Mus musculus [4], with Mus musculus [5], in the series on Mus musculus [6], in the series on Mus musculus [7] and in the series with Mus musculus [8] was inactive. Also, the result in the series with Mus musculus [9], in the series with Mus musculus [10], in the series with Mus musculus [11], with Mus musculus [12], in the series with Mus musculus [13] and in the series on Mus musculus [14] was inactive.
With `CCCOc1c(C(=O)N/N=C/c2ccc3c(c2)c2ccccc2n3CC)sc(C(=O)N/N=C/c2ccc3c(c2)c2ccccc2n3CC)c1OCCC`, the Activity result is given as “Non-toxic” in the series on Mus musculus [1]; “Non-toxic” in the series on Mus musculus [2]; “Non-toxic” in the series on Mus musculus [15]; “Toxic” in the series with Mus musculus [16]; “Toxic” in the series with Mus musculus [17]; “Non-toxic” in the series on Mus musculus [18]. The outcome with Mus musculus [3], with Mus musculus [4], in the series on Mus musculus [5], with Mus musculus [6], in the series on Mus musculus [7] and in the series on Mus musculus [8] was inactive. The result with Mus musculus [9], in the series with Mus musculus [10], with Mus musculus [11], in the series on Mus musculus [12], with Mus musculus [13] and with Mus musculus [14] was inactive.
As for `CCCOc1c(C(=O)N/N=C/c2ccc(-c3ccccc3)cc2)sc(C(=O)N/N=C/c2ccc(-c3ccccc3)cc2)c1OCCC`, the Activity entry in the series with Mus musculus [1] is “Non-toxic”; in the series on Mus musculus [2] it was “Non-toxic”; in the series with Mus musculus [15] it was “Non-toxic”; in the series with Mus musculus [16], “Toxic”; in the series on Mus musculus [17], “Toxic”; in the series with Mus musculus [18], “Non-toxic”. Further, the result in the series with Mus musculus [3], in the series with Mus musculus [4], in the series on Mus musculus [5], in the series on Mus musculus [6], in the series with Mus musculus [7] and in the series with Mus musculus [8] was inactive. Moreover, the outcome with Mus musculus [9], with Mus musculus [10], in the series with Mus musculus [11], with Mus musculus [12], with Mus musculus [13] and with Mus musculus [14] was inactive.
For `CCCOc1c(C(=O)NN=C2CC(C)Sc3sc(S(N)(=O)=O)cc32)sc(C(=O)NN=C2CC(C)Sc3sc(S(N)(=O)=O)cc32)c1OCCC` (configuration not stated), the Activity result in the series on Mus musculus [1] is listed as “Non-toxic”; with Mus musculus [2], “Toxic”; in the series on Mus musculus [15], “Non-toxic”; in the series on Mus musculus [16] it was “Toxic”; with Mus musculus [17], “Toxic”; with Mus musculus [18], “Non-toxic”. For the same compound, the result in the series with Mus musculus [3], with Mus musculus [4], with Mus musculus [5], in the series with Mus musculus [6], with Mus musculus [7] and with Mus musculus [8] was inactive. Besides, the result in the series on Mus musculus [9], in the series on Mus musculus [10], with Mus musculus [11], with Mus musculus [12], in the series on Mus musculus [13] and in the series with Mus musculus [14] was inactive.

These data come from ChEMBL document CHEMBL1154150, “Synthesis and anticonvulsant activity of some new bishydrazones derived from 3,4-dipropyloxythiophene” (Eur J Med Chem, 2009).
